Values joined by “and” are separate entries in the source; they are usually repeats but may differ in a detail not shown here. Equal values may be shown once.
Legend:
[1] = system: Mus musculus; assay: MST of mitomycin 2 mg/kg treated group x 100/MST of untreated control group at a dose of 100 mg/kg in L1210 leukemic mice; type: functional
How it was run: (§1)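 Reference group of 8 B6D2F1 mice bearing ip-grafted 10⁵ L1210 cells (day 0), given mitomycin 2 mg/kg in distilled water ip on days 1, 5 and 9. Controls were 12 mice given vehicle only. Mortality was followed daily with autopsy. Ref I = mitomycin-group MST × 100/control MST, run alongside each test experiment.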

[2] = system: Mus musculus; assay: MST of mitomycin 2 mg/kg treated group x 100/MST of untreated control group at a dose of 20 mg/kg in L1210 leukemic mice; type: functional; how it was run: as §1
[3] = system: Mus musculus; assay: MST of mitomycin 2 mg/kg treated group x 100/MST of untreated control group at a dose of 50 mg/kg in L1210 leukemic mice; type: functional; how it was run: as §1
[4] = system: Mus musculus; assay: Median survival time of treated group / untreated group, when 20 mg/kg compound is administered intraperitoneally in L1210 leukemic mice; type: functional; settings: route intraperitoneal
How it was run: (§2)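 Male 3-month-old B6D2F1 mice, 10⁵ L1210 cells ip on day 0. Compound was given ip on days 1, 5 and 9 in aqueous 20% Tween 80 (0.1–0.2 mL per 20 g), 8 mice per group. Twelve vehicle controls. Daily mortality with autopsy to assign leukemic versus toxic death. I = treated MST × 100/control MST. Wilcoxon test, p < 0.05; active if I > 125 and p < 0.05.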

[5] = system: Mus musculus; assay: Median survival time of treated group / untreated group, when 50 mg/kg compound is administered intraperitoneally in L1210 leukemic mice; type: functional; settings: route intraperitoneal; how it was run: as §2
[6] = system: Mus musculus; assay: Median survival time of treated group / untreated group, when 100 mg/kg compound is administered intraperitoneally in L1210 leukemic mice; type: functional; settings: route intraperitoneal; how it was run: as §2
[7] = Lethal dose in L1210 leukemic mice, by administering compound intraperitoneally; type: toxicity, organism-based; settings: mouse, in vivo, ip
How it was run: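 Male B6D2F1 mice (3 months old) received 10⁵ L1210 leukemia cells ip on day 0. One day later they were given compound ip. Mortality was recorded daily for 9 days and the acute LD50 expressed in mg/kg.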

[8] = Ratio, I x 100/ref I at a dose of 100 mg/kg in L1210 leukemic mice; type: functional
How it was run: (§3)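 Male B6D2F1 mice, 3 months old, received 10^5 L1210 cells ip on day 0. Dosing was ip on days 1, 5 and 9 in 20% aqueous Tween 80, 0.1–0.2 mL per 20 g, with 8 mice per group. There were 12 vehicle controls and 8 mice given mitomycin 2 mg/kg ip in water. Daily mortality was recorded, with autopsies. Ratio = treated-group MST ×100/reference-group MST; Wilcoxon, p<0.05.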

[9] = Ratio, I x 100/ref I at a dose of 20 mg/kg in L1210 leukemic mice; type: functional; how it was run: as §3
[10] = Ratio, I x 100/ref I at a dose of 50 mg/kg in L1210 leukemic mice; type: functional; how it was run: as §3
[11] = system: Mus musculus; assay: MST of mitomycin 2 mg/kg treated group x 100/MST of untreated control group at a dose of 16 mg/kg in L1210 leukemic mice; type: functional; how it was run: as §1
[12] = system: Mus musculus; assay: Median survival time of treated group / untreated group, when 16 mg/kg compound is administered intraperitoneally in L1210 leukemic mice; type: functional; settings: route intraperitoneal; how it was run: as §2
[13] = system: Mus musculus; assay: Median survival time of treated group / untreated group, when 40 mg/kg compound is administered intraperitoneally in L1210 leukemic mice; type: functional; settings: route intraperitoneal; how it was run: as §2
[14] = system: Mus musculus; assay: Median survival time of treated group / untreated group, when 75 mg/kg compound is administered intraperitoneally in L1210 leukemic mice; type: functional; settings: route intraperitoneal; how it was run: as §2
[15] = system: Mus musculus; assay: MST of mitomycin 2 mg/kg treated group x 100/MST of untreated control group at a dose of 75 mg/kg in L1210 leukemic mice; type: functional; how it was run: as §1
[16] = Ratio of acute lethal dose to the efficient dose at 100 mg/kg dose; type: functional
How it was run: (§4)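 Ratio of acute LD50 to efficient dose. LD50 came from single ip dosing one day after ip grafting of 10⁵ L1210 cells in B6D2F1 mice, with 9-day mortality. The efficient dose came from ip treatment on days 1, 5 and 9 in the median-survival test.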

[17] = Ratio of acute lethal dose to the efficient dose at 85 mg/kg dose; type: functional; how it was run: as §4
[18] = Ratio, I x 100/ref I at a dose of 16 mg/kg in L1210 leukemic mice; type: functional; how it was run: as §3
[19] = Ratio, I x 100/ref I at a dose of 40 mg/kg in L1210 leukemic mice; type: functional; how it was run: as §3
[20] = system: Mus musculus; assay: MST of mitomycin 2 mg/kg treated group x 100/MST of untreated control group at a dose of 40 mg/kg in L1210 leukemic mice; type: functional; how it was run: as §1
[21] = Ratio, I x 100/ref I at a dose of 75 mg/kg in L1210 leukemic mice
[22] = system: Mus musculus; assay: Median survival time of treated group / untreated group, when 100 mg/kg compound is administered intraperitoneally in L1210 leukemic mice; settings: route intraperitoneal
[23] = system: Mus musculus; assay: MST of mitomycin 2 mg/kg treated group x 100/MST of untreated control group at a dose of 4 mg/kg in L1210 leukemic mice; type: functional; how it was run: as §1
[24] = system: Mus musculus; assay: MST of mitomycin 2 mg/kg treated group x 100/MST of untreated control group at a dose of 10 mg/kg in L1210 leukemic mice; type: functional; how it was run: as §1
[25] = system: Mus musculus; assay: MST of mitomycin 2 mg/kg treated group x 100/MST of untreated control group at a dose of 15 mg/kg in L1210 leukemic mice; type: functional; how it was run: as §1
[26] = system: Mus musculus; assay: Median survival time of treated group / untreated group, when 10 mg/kg compound is administered intraperitoneally in L1210 leukemic mice; type: functional; settings: route intraperitoneal; how it was run: as §2
[27] = system: Mus musculus; assay: Median survival time of treated group / untreated group, when 15 mg/kg compound is administered intraperitoneally in L1210 leukemic mice; type: functional; settings: route intraperitoneal; how it was run: as §2
[28] = system: Mus musculus; assay: Median survival time of treated group / untreated group, when 4 mg/kg compound is administered intraperitoneally in L1210 leukemic mice; type: functional; settings: route intraperitoneal; how it was run: as §2
[29] = Ratio, I x 100/ref I at a dose of 10 mg/kg in L1210 leukemic mice; type: functional; how it was run: as §3
[30] = Ratio, I x 100/ref I at a dose of 15 mg/kg in L1210 leukemic mice; type: functional; how it was run: as §3
[31] = Ratio, I x 100/ref I at a dose of 4 mg/kg in L1210 leukemic mice; type: functional; how it was run: as §3
[32] = system: Mus musculus; assay: Median survival time of treated group / untreated group, when 8 mg/kg compound is administered intraperitoneally in L1210 leukemic mice; type: functional; settings: route intraperitoneal; how it was run: as §2
[33] = system: Mus musculus; assay: MST of mitomycin 2 mg/kg treated group x 100/MST of untreated control group at a dose of 8 mg/kg in L1210 leukemic mice; type: functional; how it was run: as §1
[34] = Ratio of acute lethal dose to the efficient dose at 20 mg/kg; type: functional; how it was run: as §4
[35] = Ratio, I x 100/ref I at a dose of 8 mg/kg in L1210 leukemic mice; type: functional; how it was run: as §3

For `CNC(=O)OCc1c(COC(=O)NC)c(-c2ccco2)n2c1CCC2`, the Ref I oncostatic index [1] was 125, the “Ref I oncostatic index” value [2] was 117 and the “Ref I oncostatic index” value [3] was 117. It also gave an Oncostatic index [4] of 100, an Oncostatic index [5] of 108 and an Oncostatic index [6] of 100. The LD50 [7] was > 150 mg/kg, the Ratio [8] was 80 and the Ratio [9] was 86. The Ratio [10] was 92.

For `CNC(=O)OCc1c(COC(=O)NC)c(-c2ccsc2)n2c1CCC2`, the Ref I oncostatic index [1] was 140, the “Ref I oncostatic index” value [11] was 125 and the Oncostatic index [12] was 100. The Oncostatic index [13] was 100, the Oncostatic index [14] was 120 and the “Ref I oncostatic index” value [15] was 140 and 126. For the same molecule, the LD50 [7] was > 150 mg/kg, the Ratio [16] was 1.2 and the Ratio [17] was 1.4. For the same molecule, the Ratio [8] was 86, the Ratio [18] was 80 and the Ratio [19] was 80. For the same molecule, the “Ref I oncostatic index” value [20] was 125, the Ratio [21] was 86 and the Oncostatic index [22] was 120.

For `CC(C)NC(=O)OCc1c(COC(=O)NC(C)C)c(-c2cccs2)n2c1CCC2`, the “Ref I oncostatic index” value [23] was 164, the “Ref I oncostatic index” value [24] was 163 and the “Ref I oncostatic index” value [25] was 139. It also gave an Oncostatic index [26] of 129, an Oncostatic index [27] of 125 and an Oncostatic index [28] of 108. For the same molecule, the LD50 [7] was 35 mg/kg, the Ratio [29] was 79 and the Ratio [30] was 90. For the same molecule, the Ratio [31] was 66.

In the case of `CNC(=O)OCc1c(COC(=O)NC)c(-c2cccs2)n2c1CSC2`, the “Ref I oncostatic index” value [2] is reported as 121, the Oncostatic index [4] is reported as 125 and the Oncostatic index [32] is reported as 100. For the same molecule, the “Ref I oncostatic index” value [33] was 117, the LD50 [7] was 50 mg/kg and the Ratio [34] was 2.5. It also gave a Ratio [9] of 103 and a Ratio [35] of 86.

Reference: ChEMBL document CHEMBL1124400, “Synthesis and evaluation of antileukemic activity of 5-thienyl- or 5-(2-furyl)-2,3-dihydro-6,7-bis(hydroxymethyl)-1H-pyrrolizine bis(alkylcarbamates) and derivatives” (J Med Chem, 1989)
